Rows were chosen to be rich in hits. Some 3.5% of all compounds tested hit in one or more screens of this group.
rCAG RNA binder: binds r(CAG) RNA repeats; r(CAG) RNA repeat, TO-PRO-1 dye displacement fluorescence; inhibition, % at 3 µM; 1.3% of 370,000 active; AID 651821;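 active = inhibition above the plate cutoff, the mean of all test compounds on that plate plus 3 SD, cut at about 35% in these data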;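 also: 0% = DMSO alone and 100% = 100 µM mitoxantrone as full dye displacement; higher means more dye released from RNA so lower well fluorescence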
HTRA1 inhibitor: blocks human HTRA1 serine peptidase | Q92743 | recombinant HTRA1, FP-rhodamine activity-based probe, fluorescence polarization | inhibition, % at 5.96 µM | 0.5% of 340,000 active | AID 504803; in the data active = inhibition above about 36%;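 also: 0% = enzyme with DMSO and 100% = wells lacking enzyme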
TCR-CD3 inh: human TCR-CD3 binding inhibition | TAMRA-labeled TCR probe fluorescence, biochemical | inhibition, % at 9.4 µM | 0.37% of 360,000 active | AID 651800; in the data active = inhibition above about 19%;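 also: recombinant mutant TCR 2C K166C tagged with TAMRA read by polarization; 0% = receptor in buffer alone and 100% = receptor with positive control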
mABHD4 FP: inhibits mouse alpha/beta hydrolase domain 4; inhibition, % at 8.92 µM; AID 720543; purified mABHD4, FP-Rh probe fluorescence polarization; 0.54% of 370,000 active;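 active = inhibition exceeding the mean over every tested compound plus 3 SD, cut at about 30% in these data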;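 also: 0% = plate median of compound wells and 100% = S159A mutant with DMSO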
Target sequence (Q8VD66 whole entry, looked up, the tested form may be a part): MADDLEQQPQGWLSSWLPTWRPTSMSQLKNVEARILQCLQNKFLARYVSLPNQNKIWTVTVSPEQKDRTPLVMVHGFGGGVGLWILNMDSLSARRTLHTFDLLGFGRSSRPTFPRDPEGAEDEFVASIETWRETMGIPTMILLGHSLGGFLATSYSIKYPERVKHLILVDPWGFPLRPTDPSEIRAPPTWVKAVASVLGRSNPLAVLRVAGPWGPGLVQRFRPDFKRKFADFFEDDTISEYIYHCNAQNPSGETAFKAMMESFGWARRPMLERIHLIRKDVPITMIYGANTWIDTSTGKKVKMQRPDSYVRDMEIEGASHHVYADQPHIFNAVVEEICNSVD
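Doses – 8.92 µM, single dose · Material – wild-type mouse ABHD4 protein · Replication – single well per compound (singlicate) · Measure – percent inhibition of probe binding, normalized to plate controls · Schedule – 45 min compound pre-incubation plus 60 min probe step, 25 °C · Detection – fluorescence polarization with parallel and perpendicular emission, 525/598 nm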
PRMT1 FP inh: blocks human protein arginine methyltransferase 1; Q99873; recombinant PRMT1, activity-based probe fluorescence polarization; inhibition, % at 2.79 µM; 1.3% of 370,000 active;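 active = inhibition above about 21% made by adding two undisclosed values, limit read from the data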
SIAE inh: blocks human sialic acid acetylesterase; SIAE FP-Rh probe binding, fluorescence polarization; inhibition, % at 9.66 µM; 0.69% of 370,000 active; AID 1053197;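 active = inhibition above a cutoff: mean of compounds within the control limits plus 3 SD of those, cut at about 17% in these data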;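 also: 0% = plate median of compound wells and 100% = probe without SIAE protein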
HTRA1 inh conf: HTRA1 (human) inhibition, confirmation. inhibition, % at 5.96 µM. 66% of 1,600 active. shares compounds with HTRA1 inhibitor. recombinant HTRA1, FP-rhodamine activity-based probe, fluorescence polarization;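 active = mean inhibition over three repeats above a set limit taken from the earlier primary screen, cut at about 37% in these data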;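 also: 0% = HTRA1 with DMSO and 100% = wells lacking HTRA1; inhibitors block probe binding so polarization drops and inhibition rises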
* marks the source's active call; other numbers are inactive results.

What do the screens show for `Oc1ccc2ccccc2c1/C=N/Nc1nnc(-c2ncc[nH]2)c2ccccc12`?
rCAG RNA binder: 12; HTRA1 inhibitor: 38*; TCR-CD3 inh: 7; mABHD4 FP: 23; PRMT1 FP inh: -3; SIAE inh: 16; HTRA1 inh conf: 100*

What do the screens show for `COc1cccc(C=NNC(=O)c2ccncc2)c1O`?
rCAG RNA binder: 2; HTRA1 inhibitor: 6; TCR-CD3 inh: -1; mABHD4 FP: 8; PRMT1 FP inh: -1; SIAE inh: 0

Results for Cc1noc(C)c1C(C)C1=CCCCC1 (stereo not drawn) ?
rCAG RNA binder: 3; mABHD4 FP: 7; PRMT1 FP inh: -3; SIAE inh: 4

Results for O=C(NCc1ccco1)c1noc2c1CCCC2 ?
rCAG RNA binder: -2; HTRA1 inhibitor: -4; TCR-CD3 inh: -1; mABHD4 FP: 4; PRMT1 FP inh: 1; SIAE inh: 0

How did Cc1ccc(-n2c(COc3ccccc3)nnc2SCC(=O)Nc2ccccc2-c2ccccc2)cc1 do in these assays?
rCAG RNA binder: 6; mABHD4 FP: -20; PRMT1 FP inh: -1; SIAE inh: -11

Results for O=C(O)C1OC(Oc2cc3oc(-c4ccccc4)cc(=O)c3c(O)c2O)C(O)C(O)C1O (stereo not drawn) ?
rCAG RNA binder: 13; HTRA1 inhibitor: 45*; TCR-CD3 inh: 1; mABHD4 FP: 21; PRMT1 FP inh: 28*; SIAE inh: 5; HTRA1 inh conf: 43*

Results for Oc1c(N=Nc2ccccc2)sc2ccccc12 ?
rCAG RNA binder: 0; HTRA1 inhibitor: -8; TCR-CD3 inh: -10; mABHD4 FP: -15; PRMT1 FP inh: 7; SIAE inh: -5

How did CN=c1scc(-c2ccco2)n1/N=C/c1ccc(O)c(O)c1 do in these assays?
rCAG RNA binder: 31; HTRA1 inhibitor: 74*; TCR-CD3 inh: 15; mABHD4 FP: 40*; PRMT1 FP inh: 9; SIAE inh: -2; HTRA1 inh conf: 73*

What do the screens show for `Nc1ccc(Nc2ccccc2N)cc1`?
rCAG RNA binder: 23; HTRA1 inhibitor: 64*; TCR-CD3 inh: 1; mABHD4 FP: 24; PRMT1 FP inh: 0; SIAE inh: 9; HTRA1 inh conf: 83*

How did Oc1c(Br)cc(Br)c2cccnc12 do in these assays?
rCAG RNA binder: 15; HTRA1 inhibitor: 58*; TCR-CD3 inh: -6; mABHD4 FP: 28; PRMT1 FP inh: 0; SIAE inh: 27*; HTRA1 inh conf: 59*

Results for Cc1ccc(/C=C2/SC(=O)NC2=S)o1 ?
HTRA1 inhibitor: 40*; HTRA1 inh conf: 18

How did CC(=O)Nc1ccc(C(=O)Nc2ccc(S(=O)(=O)N3CCCC3)cc2)cc1 do in these assays?
rCAG RNA binder: 4; HTRA1 inhibitor: -6; TCR-CD3 inh: 0; mABHD4 FP: 0; PRMT1 FP inh: -1; SIAE inh: -4

What do the screens show for `O=C(COc1ccccc1C(=O)N/N=C\c1ccc(O)c(O)c1)N/N=C/c1ccc(O)c(O)c1`?
HTRA1 inhibitor: 47*; HTRA1 inh conf: 59*

What do the screens show for `CN1CCN(c2cc(-c3cc(O)c4ncccc4c3)ccn2)CC1`?
rCAG RNA binder: 3; HTRA1 inhibitor: 47*; TCR-CD3 inh: -6; mABHD4 FP: 19; PRMT1 FP inh: 1; SIAE inh: 4; HTRA1 inh conf: 62*

What do the screens show for `Cc1cccc(NC(=O)CSc2nc3nc(C)cc(C)c3c(=O)[nH]2)c1`?
rCAG RNA binder: 5; HTRA1 inhibitor: 9; TCR-CD3 inh: 5; mABHD4 FP: -3; PRMT1 FP inh: -2; SIAE inh: 9

Results for CCOC(=O)CCC(=O)N1CCOCCOCCOCC1 ?
rCAG RNA binder: 0; HTRA1 inhibitor: -5; TCR-CD3 inh: 1; mABHD4 FP: -3; PRMT1 FP inh: -3; SIAE inh: -5

Results for N/C(Cc1cccc2ccccc12)=N\OC(=O)c1ccc2c(c1)OCO2 ?
rCAG RNA binder: 4; HTRA1 inhibitor: 43*; TCR-CD3 inh: -17; mABHD4 FP: 9; PRMT1 FP inh: 9; SIAE inh: 3; HTRA1 inh conf: -9

How did COC(=O)c1ccc(Cn2ccc3ccc(-c4ccc5ccn(Cc6ccc(C(=O)OC)cc6)c5c4)cc32)cc1 do in these assays?
rCAG RNA binder: 23; mABHD4 FP: 8; PRMT1 FP inh: 3; SIAE inh: 0

What do the screens show for `CC1=NN(c2ccc(Cl)c(C(=O)O)c2)C(=O)C1`?
rCAG RNA binder: 15; HTRA1 inhibitor: 9; TCR-CD3 inh: 3; mABHD4 FP: 16; PRMT1 FP inh: 4; SIAE inh: 2

How did CC(COc1ccc(C#N)cc1)CN1CCC(C(O)(c2ccccc2)c2ccccc2)CC1 (stereo not drawn) do in these assays?
rCAG RNA binder: 3; mABHD4 FP: 3; PRMT1 FP inh: 1; SIAE inh: 2

How did CCC(=O)NC(c1ccc(OC)cc1)c1cc(Cl)c2cccnc2c1O (stereo not drawn) do in these assays?
rCAG RNA binder: 2; HTRA1 inhibitor: 59*; TCR-CD3 inh: 2; mABHD4 FP: 8; PRMT1 FP inh: -3; SIAE inh: 15; HTRA1 inh conf: 73*

How did NS(=O)(=O)c1ccc(NC(=O)c2ccc(S(=O)(=O)N3CCc4ccccc43)cc2)cc1 do in these assays?
rCAG RNA binder: 29; HTRA1 inhibitor: -68; TCR-CD3 inh: 13; mABHD4 FP: -72; PRMT1 FP inh: 9; SIAE inh: -53

What do the screens show for `CCCC(=O)Nc1nc2ccc(OC)cc2s1`?
rCAG RNA binder: 0; HTRA1 inhibitor: -2; TCR-CD3 inh: 6; mABHD4 FP: -2; PRMT1 FP inh: -3; SIAE inh: -3

What do the screens show for `CCCCC(=O)NNC(=O)c1c(O)c2ccccc2[nH]c1=O`?
rCAG RNA binder: 1; HTRA1 inhibitor: 7; TCR-CD3 inh: 18; mABHD4 FP: -6; PRMT1 FP inh: -3; SIAE inh: -9

How did c1ccc(N=Nc2ccc3cccccc2-3)cc1 do in these assays?
rCAG RNA binder: 9; HTRA1 inhibitor: 53*; TCR-CD3 inh: 8; mABHD4 FP: 29; PRMT1 FP inh: -1; SIAE inh: 16; HTRA1 inh conf: 64*

How did NCCNC(=O)Cn1c(=O)c2c3c(sc2n(Cc2ccccc2)c1=O)CCCC3 do in these assays?
rCAG RNA binder: 15; HTRA1 inhibitor: -6; TCR-CD3 inh: 1; mABHD4 FP: 3; PRMT1 FP inh: 0; SIAE inh: -1

High-throughput results as filed in PubChem BioAssay.
